# DENV2 CPE rescue: protects cells from dengue virus 2 cytopathic effect | DENV2-infected cells, cytopathic effect rescue, plate reader | CPE inhibition, % at 9.99 µM | hit rate 1.7% among 350,000 | AID 651640; in the data active means CPE inhibition above about 20%, passing the limit was not always enough; inconclusive means no clear call, values can overlap the other calls; tested in BHK-21 cells
# FGF22 binding: binders of recombinant human FGF22 by thermal shift. Q9HCT0. activity (Tm shift, normalised), % at 9.99 µM. hit rate 1.5% among 340,000. AID 651658. SYPRO orange fluorescence; percent of sucrose octasulfate shift, DMSO zero;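 active means mean Tm shift, scaled 0 neutral to 100 positive control, at about 1.3% or above, every replicate too, limit read from the data; inconclusive means no clear call, values can overlap the other calls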
# E-sel inducer: induces E-selectin expression in human endothelial cells | HUVEC E-selectin immunofluorescence imaging; normalized: neutral wells 0, TNF-alpha wells 100 | activation, % at 7.58 µM | hit rate 0.37% among 260,000 | AID 686992;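 active means mean E-selectin-positive cell signal at least 10% of the positive control, reached in at least 60% of replicates, without over 20% cell loss; inconclusive means no rule given, readout overlaps actives, possibly toxicity-flagged; inactive means the rest, including those meeting only one limit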
# Target sequence (P16581 whole entry, looked up): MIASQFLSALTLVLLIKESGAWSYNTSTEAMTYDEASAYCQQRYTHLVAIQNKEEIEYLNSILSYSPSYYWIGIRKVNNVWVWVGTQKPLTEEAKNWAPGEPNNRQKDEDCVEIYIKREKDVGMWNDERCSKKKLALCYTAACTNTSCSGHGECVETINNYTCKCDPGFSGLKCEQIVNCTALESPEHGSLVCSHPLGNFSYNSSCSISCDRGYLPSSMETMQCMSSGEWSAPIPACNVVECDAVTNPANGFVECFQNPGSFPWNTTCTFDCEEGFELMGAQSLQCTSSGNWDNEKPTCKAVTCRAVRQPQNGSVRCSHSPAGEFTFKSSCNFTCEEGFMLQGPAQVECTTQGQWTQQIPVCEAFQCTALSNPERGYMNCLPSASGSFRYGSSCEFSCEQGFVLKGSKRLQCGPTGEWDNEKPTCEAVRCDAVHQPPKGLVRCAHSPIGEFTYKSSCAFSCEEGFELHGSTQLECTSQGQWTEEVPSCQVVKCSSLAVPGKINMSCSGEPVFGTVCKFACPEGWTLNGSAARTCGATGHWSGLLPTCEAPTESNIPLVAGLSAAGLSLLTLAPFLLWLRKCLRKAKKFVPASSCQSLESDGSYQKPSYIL
#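 Test system: HUVEC | Signal: Immunofluorescence imaging | Read-out: Percent E-selectin-positive cells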
# CFTR F508del cor: correctors of CFTR F508del function in bronchial epithelial cells. CFBE cells, YFP halide quenching; stimulated with forskolin plus potentiator P3; % fluorescence drop versus neutral controls. activity (quench increase), % at 7.58 µM. hit rate 0.36% among 350,000. AID 720511;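 active means mean added fluorescence quench of at least 8% versus neutral control, with both replicates also reaching 8%; inconclusive means only one of the mean or replicate conditions met; inactive means mean below 8% and not both replicates reaching 8%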;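 further: cells transiently co-express mutant CFTR-F508del with the halide-sensitive YFP; corrector assay measuring rescue of mutant channel to the surface after 24 h compound exposure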
# ERAP1 HTS inh: inhibitors of human ERAP1 aminopeptidase | Q9NZ08 | recombinant ERAP1, Leu-AMC fluorescence, 60 min | inhibition, % at 10.7 µM | hit rate 0.15% among 340,000 | AID 652197;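 active means mean replicate inhibition of at least 30%, or all replicates individually reaching that 30% level; inactive means mean below 30% and not every replicate reaching it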
# Numbers stand for hits; 0 = inactive; ? = inconclusive; - = no result shown; ! = a repeat was not active. Shown are actives, neighbours in structure and some others; about 3.7% of the full set was active somewhere.
SMILES,DENV2 CPE rescue,FGF22 binding,E-sel inducer,CFTR F508del cor,ERAP1 HTS inh
C[C@H](NC(=O)C[C@H]1CC[C@H]2[C@@H](COC[C@@H](O)CN2C(=O)Nc2cc(Cl)cc(Cl)c2)O1)c1ccccc1,23,0,0,0,0
Cc1ccc(S(=O)(=O)Nc2ccc3c(c2)CC(=O)N([C@@H](C)CO)C[C@H](C)[C@@H](CN(C)C(=O)Nc2cccc4ccccc24)O3)cc1,32.8,0,0,0,0
CCCOc1cccc(C(=O)NC(=S)Nc2ccccc2)c1,0,0,0,-,0
CCOc1ccc(NC(=O)c2ccc(NC(=S)NC3CC3)cc2)cc1,-,1.9,-,0,0
Cc1nn(C)c(C)c1N1C(=O)c2cccc3c(N)ccc(c23)C1=O,-,-,0,-,-
CCCCNC(=O)C[C@@H]1C[C@@]2(C(=O)OC)CC(C)(C)CC=C2N(CCc2ccc(OC)c(OC)c2)C1=O,0,40.3,0,0,0
CNC[C@@H]1OCCCC[C@@H](C)Oc2ccc(NC(=O)Cc3ccccc3)cc2C(=O)N([C@@H](C)CO)C[C@H]1C,0,0,0,0,0
CCOc1ccc(C)cc1S(=O)(=O)n1cnc2ccccc21,0,0,-,9.9,0
COc1cc(/C=C(/C(=O)O)c2ccc(-c3ccccc3)cc2)cc(OC)c1OC,0,0,0,0,0
Cc1cc2oc(C(=O)NCCc3ccc(S(N)(=O)=O)cc3)cc(=O)c2cc1C,0,0,-,0,0
CCC(C(=O)Nc1cc(Cl)ccc1OC)c1ccccc1 (stereo unspecified),-,43.2,-,0,0
Cc1noc(C)c1NC(=O)N(C)C[C@@H]1Oc2ccc(NC(=O)c3ccncc3)cc2C(=O)N([C@@H](C)CO)C[C@@H]1C,0,0,0,0,0
O=S(=O)(NC(=S)NC1CCCCC1)c1cccs1,0,43.2,0,0,0
Nc1cc(C(=O)OCC(=O)NCc2ccc(F)cc2)ccc1Cl,0,44.0,-,0,0
C[C@@H]1CN([C@H](C)CO)S(=O)(=O)c2ccc(-c3ccncc3)cc2O[C@H]1CN(C)Cc1ccc(Oc2ccccc2)cc1,0,0,131,0,0
C[C@@H]1CN([C@H](C)CO)C(=O)Cc2cc(NC(=O)Cn3cnnn3)ccc2O[C@@H]1CN(C)CC1CCCCC1,21.5,0,0,0,0
O=C(c1ccc2c3c(cccc13)CC2)C1CCCN(C(=O)c2ccc(=O)[nH]c2)C1 (stereo unspecified),0,0,-,0,0
C[C@@H]1CN([C@@H](C)CO)C(=O)c2cc(NS(=O)(=O)c3cccs3)ccc2O[C@H]1CN(C)S(=O)(=O)c1ccc(Cl)cc1,0,0,0,0,0
N#C/C(=C/c1cccn1-c1cccc(C(=O)O)c1)c1ccc(Cl)cc1,0,44,-,0,0
O=C(Nc1ccccc1F)N1[C@@H]2CNC[C@H]1C2c1ccc(-c2ccccc2)cc1 (stereo partly specified),0,-,0,0,0
COc1ccc(C/C(C)=N/NC(=O)c2ccc(C)cc2C)cc1,0,44,-,0,0
CC(C)Oc1cccc(C(=O)C2CCCN(Cc3ccc(Oc4ncccn4)cc3)C2)c1 (stereo unspecified),0,42.9,-,0,0
Cc1ccc(S(=O)(=O)Nc2cccc3c2O[C@H](CN(C)S(=O)(=O)c2ccc(Cl)cc2)[C@H](C)CN([C@H](C)CO)C3=O)cc1,0,0,0,0,0
C[C@H]1CN([C@@H](C)CO)S(=O)(=O)c2ccc(C#CC3CC3)cc2O[C@H]1CN(C)C(=O)C1CCC1,0,0,0,0,0
O=C(Nc1ccccc1N1CCOCC1)c1cccc(S(=O)(=O)N2CCOCC2)c1,0,0,0,0,0
C[C@H](CO)N1C[C@H](C)[C@@H](CN(C)C(=O)c2ccc(F)cc2)Oc2ncc(-c3ccncc3)cc2C1=O,?,0,0,0,0
